Laboratory results: ChEMBL document CHEMBL4190208, “Design, synthesis and characterization of novel quinacrine analogs that preferentially kill cancer over non-cancer cells through the down-regulation of Bcl-2 and up-regulation of Bax and Bad” (Eur J Med Chem, 2017)
Calls of active or inactive are those of the source. The rule behind the calls is not given here.

Key:
MDA-MB-231 [1] = test: Cytotoxicity against human MDA-MB-231 cells assessed as growth inhibition after 48 hrs by SRB assay; assay type: functional, cell-based; conditions: MDA-MB-231, 48 h
In short: (§1)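 Cells seeded at 5000–10,000 per well and exposed continuously for 48 h to seven concentrations ([…]). DMSO stocks were diluted in medium, final DMSO ≤0.1%, and matched DMSO medium served as the negative control. Viable cell mass was read by SRB. IC50 is the concentration giving 50% growth decrease versus control. Values are the mean of triplicates from at least two independent experiments.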

MDA-MB-468 [2] = test: Cytotoxicity against human MDA-MB-468 cells assessed as growth inhibition after 48 hrs by SRB assay; assay type: functional, cell-based; conditions: MDA-MB-468, 48 h; in short: as §1
MCF7 [3] = test: Cytotoxicity against human MCF7 cells assessed as growth inhibition after 48 hrs by SRB assay; assay type: functional, cell-based; conditions: MCF7, 48 h; in short: as §1
184B5 [4] = test: Cytotoxicity against human 184B5 cells assessed as growth inhibition after 48 hrs by SRB assay; assay type: cell-based; conditions: 184B5, 48 h; in short: as §1
184B5 [5] = test: Cell cycle arrest in human 184B5 cells assessed as accumulation at sub-G1 phase at 6 uM after 48 hrs by flow cytometric method; assay type: ADME, cell-based; conditions: 184b5, 48 h
HeLa = test: Anticlonogenic activity against human HeLa cells at 3.5 uM after 12 days; assay type: functional, cell-based
MDA-MB-231 [6] = test: Induction of apoptosis in human MDA-MB-231 cells assessed as increase in cytochrome c levels in mitochondria at 6 uM after 24 to 72 hrs by Western blot method; assay type: functional, cell-based
MDA-MB-231 [7] = test: Effect on Bcl-XL levels in human MDA-MB-231 cells at 6 uM after 24 to 72 hrs by Western blot method; assay type: functional, cell-based
MDA-MB-468 [8] = test: Anticlonogenic activity against human MDA-MB-468 cells at 3.5 uM after 12 days; assay type: functional, cell-based
[9] = Selectivity index, ratio of IC50 for human MCF10A cells to IC50 for human MCF7 cells; assay type: toxicity; conditions: MCF10A cells versus MCF7 cells, read-out: Ratio IC50
MCF7 [10] = test: Induction of apoptosis in human MCF7 cells assessed as upregulation of Bad expression at 4 to 6 uM after 48 hrs by Western blot method; assay type: functional, cell-based
MDA-MB-231 [11] = test: Induction of apoptosis in human MDA-MB-231 cells assessed as upregulation of Bad expression at 6 uM after 24 to 72 hrs by Western blot method; assay type: functional, cell-based
MDA-MB-231 [12] = test: Induction of apoptosis in human MDA-MB-231 cells assessed as change in cell morphology at 6 uM after 24 hrs by acridine orange/ethidium bromide staining-based confocal microscopic method; assay type: functional
MDA-MB-231 [13] = test: Induction of apoptosis in human MDA-MB-231 cells assessed as increase in PARP cleavage at 6 uM after 24 hrs by Western blot method; assay type: functional, cell-based
MDA-MB-231 [14] = test: Induction of apoptosis in human MDA-MB-231 cells assessed as upregulation of Bax expression at 6 uM after 24 to 72 hrs by Western blot method; assay type: functional, cell-based
MCF-10A = test: Cytotoxicity against human MCF10A cells assessed as growth inhibition after 48 hrs by SRB assay; assay type: cell-based; in short: as §1
MCF7 [15] = test: Induction of apoptosis in human MCF7 cells at 6 uM after 24 hrs by TUNEL assay; assay type: functional, cell-based
[16] = Selectivity index, ratio of IC50 for human MCF10A cells to IC50 for human MDA-MB-231 cells; assay type: toxicity; conditions: MCF10A cells versus MDA-MB-231 cells, read-out: Ratio IC50
MDA-MB-231 [17] = test: Cell cycle arrest in human MDA-MB-231 cells assessed as accumulation at sub-G1 phase at 6 uM after 48 hrs by flow cytometric method; assay type: functional, cell-based
MDA-MB-231 [18] = test: Induction of apoptosis in human MDA-MB-231 cells assessed as downregulation of Bcl-2 expression at 6 uM after 24 to 72 hrs by Western blot method; assay type: functional, cell-based
MCF7 [19] = test: Anticlonogenic activity against human MCF7 cells at 3.5 uM after 12 days; assay type: functional, cell-based
MDA-MB-231 [20] = test: Induction of apoptosis in human MDA-MB-231 cells at 6 uM after 24 hrs by TUNEL assay; assay type: functional, cell-based

Structure (SMILES)	IC50 (MDA-MB-231 [1]) [µM]	IC50 (MDA-MB-468 [2]) [µM]	IC50 (MCF7 [3]) [µM]	IC50 (184B5 [4]) [µM]	also measured
COc1ccc2nc3cc(Cl)ccc3c(NCCCN3C(=O)CSC3c3ccc(C)cc3)c2c1 (stereo not given)	2.93	3.59	3.26	7.98	
COc1ccc2nc3cc(Cl)ccc3c(NCCCN3C(=O)CSC3c3ccc(F)cc3)c2c1 (stereo not given)	1.89	4.26	3.07	12.1	
COc1ccc2nc3cc(Cl)ccc3c(NCCCN3C(=O)CSC3c3ccco3)c2c1 (stereo not given)	1.97	5.58	4.78	13.4	
COc1ccc2nc3cc(Cl)ccc3c(NCCCN3C(=O)CSC3c3c(F)cccc3Cl)c2c1 (stereo not given)	2.12	3.96	3.04	8.07	
COc1ccc2nc3cc(Cl)ccc3c(NCCCN3C(=O)CSC3c3ccc(N(c4ccccc4)c4ccccc4)cc3)c2c1 (stereo not given)	17.6	14.4	10.4	17.8	
COc1ccc2nc3cc(Cl)ccc3c(NCCCN3C(=O)CSC3c3ccc(Cl)cc3Cl)c2c1 (stereo not given)	4.05	4.15	4.1	7.22	
COc1ccc2nc3cc(Cl)ccc3c(NCCCN3C(=O)CSC3c3ccccc3)c2c1 (stereo not given)	3.55	2.54	3.23	8.06	
COc1ccc2nc3cc(Cl)ccc3c(NCCCN3C(=O)CSC3c3c(F)cccc3F)c2c1 (stereo not given)	1.92	2.4	1.24	16.2	Activity (184B5 [5]): Non-Toxic; Activity (HeLa): Active; Activity (MDA-MB-231 [6]): Active; Activity (MDA-MB-231 [7]): inactive; Activity (MDA-MB-468 [8]): Active; selectivity ratio [9]: 14.7; Activity (MCF7 [10]): Active; Activity (MDA-MB-231 [11]): Active; Activity (MDA-MB-231 [12]): Active; Activity (MDA-MB-231 [13]): Active; Activity (MDA-MB-231 [14]): Active; IC50 (MCF-10A): 18.2 µM; Activity (MCF7 [15]): Active; selectivity ratio [16]: 7.6; Activity (MDA-MB-231 [17]): Active; Activity (MDA-MB-231 [18]): Active; Activity (MCF7 [19]): Active; Activity (MDA-MB-231 [20]): Active
COc1ccc2nc3cc(Cl)ccc3c(NCCCN3C(=O)CSC3C3CCCCC3)c2c1 (stereo not given)	3.86	3.75	3.81	3.14	
COc1ccc2nc3cc(Cl)ccc3c(NCCCN3C(=O)CSC3c3cccs3)c2c1 (stereo not given)	6.76	4.61	3.31	18	
COc1ccc2nc3cc(Cl)ccc3c(NCCCN3C(=O)CSC3c3ccccc3F)c2c1 (stereo not given)	1.95	3.91	2.93	8.16	
COc1ccc2nc3cc(Cl)ccc3c(NCCCN3C(=O)CSC3c3ccccc3Cl)c2c1 (stereo not given)	3.85	3.89	3.87	13.2	
COc1ccc2nc3cc(Cl)ccc3c(NCCCN3C(=O)CSC3c3ccccc3Br)c2c1 (stereo not given)	3.63	4.38	4	21.6	
COc1ccc2nc3cc(Cl)ccc3c(NCCCN3C(=O)CSC3c3ccncc3)c2c1 (stereo not given)	1.11	5.1	2.27	16.8	
COc1ccc2nc3cc(Cl)ccc3c(NCCCN3C(=O)CSC3c3ccc(Cl)cc3)c2c1 (stereo not given)	3.73	4.19	3.96	4.58	
COc1ccc2nc3cc(Cl)ccc3c(NCCCN3C(=O)CSC3c3c(Cl)cccc3Cl)c2c1 (stereo not given)	3.98	4.04	4.01	28.3	
COc1ccc2nc3cc(Cl)ccc3c(NCCCN3C(=O)CSC3c3ccc[nH]3)c2c1 (stereo not given)	6.4	4.52	10.6	18.4	
COc1ccc2nc3cc(Cl)ccc3c(NCCCN3C(=O)CSC3c3ccc(F)cc3F)c2c1 (stereo not given)	1.8	4.15	2.97	4.14	
COc1ccc2nc3cc(Cl)ccc3c(NCCCN3C(=O)CSC3c3ccccc3[N+](=O)[O-])c2c1 (stereo not given)	4.16	3.2	3.68	30.2	
COc1ccc2nc3cc(Cl)ccc3c(NCCCN3C(=O)CSC3c3ccc(N(C)C)cc3)c2c1 (stereo not given)	4.25	3.32	3.78	16.4	
COc1ccc2nc3cc(Cl)ccc3c(NCCCN3C(=O)CSC3c3ccnc4ccccc34)c2c1 (stereo not given)	3.7	6.64	6.55	13.1	
COc1ccc2nc3cc(Cl)ccc3c(NCCCN3C(=O)CSC3c3ccc(Br)cc3)c2c1 (stereo not given)	3.74	3.68	3.71	4.88	
COc1ccc2nc3cc(Cl)ccc3c(NCCCN3C(=O)CSC3c3ccc([N+](=O)[O-])cc3)c2c1 (stereo not given)	3.86	4.87	4.36	17.8	
